ChEMBL document CHEMBL1828601, “Small molecule peptidomimetic inhibitors of importin α/β mediated nuclear transport” (Bioorg Med Chem, 2010)
Activity calls are given as the source filed them. The rule behind the calls is not given here.

How the values were obtained:
FGM [1] = experiment: Inhibition of importin alpha/beta-mediated nuclear transportation of Alexa555-BSA-NLS in human FGM cell nucleus at 500 uM after 30 mins by fluorescence microscopy; format: cell-based
FGM [2] = experiment: Inhibition of importin alpha/beta-mediated nuclear transportation of Alexa555-GST-M9 in human FGM cell nucleus at 500 uM after 30 mins by fluorescence microscopy; format: cell-based
Method in brief: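 Transportin-dependent import measured the same way in permeabilized FGM cells, with 0.5 μM Alexa555-GST-M9 cargo in place of BSA-NLS. Conditions: 3 mg/ml HeLa cytosol, ATP-regenerating system, 0.2 mM GTP, 1% DMSO, 30 min at 30°C. Positive control was 1 mg/ml WGA. Nuclear cargo fluorescence quantified per nucleus by automated imaging.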

Compound	inhibition (FGM [1])	inhibition (FGM [2])
CC(C)C[C@H](N)C(=O)N1C[C@@H](C(=O)NCCc2c[nH]cn2)[C@H](C(=O)NCCc2c[nH]c3ccccc23)C1	inactive	inactive
CC[C@H](C)[C@H](NC(=O)c1ccc(NC(=O)[C@@H](N)CCSC)c(OCc2c[nH]cn2)c1)C(=O)O	inactive	inactive
N[C@@H](Cc1ccccc1)C(=O)N1C[C@@H](C(=O)NCCc2c[nH]cn2)[C@H](C(=O)NCCc2c[nH]c3ccccc23)C1	Active	Active
N[C@@H](Cc1ccccc1)C(=O)Nc1ccc(C(=O)N[C@@H](CCc2ccccc2)C(=O)O)cc1OCc1ccc(Cl)cc1	Active	Active
NCC(=O)Nc1ccc(C(=O)N[C@@H](CCc2ccccc2)C(=O)O)cc1OCc1ccc(Cl)cc1	inactive	inactive
N[C@@H](CCc1ccccc1)C(=O)Nc1ccc(C(=O)N[C@@H](CCc2ccccc2)C(=O)O)cc1OCc1ccc(Cl)cc1	Active	Active
CC[C@H](C)[C@H](NC(=O)c1ccc(NC(=O)[C@@H](N)Cc2ccc(OC)cc2)c(OCc2c[nH]cn2)c1)C(=O)O	inactive	inactive
C[C@H](N)C(=O)N1C[C@@H](C(=O)NCCCCN)[C@H](C(=O)NCCc2ccc3ccccc3c2)C1	inactive	inactive
NCCCCNC(=O)[C@@H]1CN(C(=O)[C@@H](N)Cc2cnc[nH]2)C[C@H]1C(=O)NCCc1ccc2ccccc2c1	inactive	inactive
NCCCCNC(=O)[C@@H]1CN(C(=O)[C@@H](N)Cc2c[nH]c3ccccc23)C[C@H]1C(=O)NCCc1ccc2ccccc2c1	Active	Active
CC[C@H](C)[C@H](NC(=O)c1ccc(NC(=O)[C@@H](N)Cc2ccc(Cl)cc2)c(OCc2c[nH]cn2)c1)C(=O)O	inactive	inactive
CC[C@H](C)[C@H](N)C(=O)N1C[C@@H](C(=O)NCCc2c[nH]cn2)[C@H](C(=O)NCCc2c[nH]c3ccccc23)C1	Active	Active
COc1ccc(C[C@H](N)C(=O)Nc2ccc(C(=O)N[C@@H](CCc3ccccc3)C(=O)O)cc2OCc2ccc(Cl)cc2)cc1	inactive	inactive
CC[C@H](C)[C@H](NC(=O)c1ccc(NC(=O)[C@@H](N)Cc2ccc3ccccc3c2)c(OCc2c[nH]cn2)c1)C(=O)O	Active	Active
CC[C@@H](C)[C@H](NC(=O)c1ccc(NC(=O)[C@@H](N)CO)c(OCc2c[nH]cn2)c1)C(=O)O	Active	Active
N[C@@H](CO)C(=O)Nc1ccc(C(=O)N[C@@H](CCc2ccccc2)C(=O)O)cc1OCc1ccc(Cl)cc1	Active	Active
NCCCCNC(=O)[C@@H]1CN(C(=O)[C@@H](N)Cc2ccc(O)cc2)C[C@H]1C(=O)NCCc1ccc2ccccc2c1	inactive	inactive
N[C@@H](CCc1ccccc1)C(=O)N1C[C@@H](C(=O)NCCc2c[nH]cn2)[C@H](C(=O)NCCc2c[nH]c3ccccc23)C1	Active	Active
CC[C@H](C)[C@H](NC(=O)c1ccc(NC(=O)[C@@H](N)C(C)C)c(OCc2c[nH]cn2)c1)C(=O)O	inactive	inactive
NCCCCNC(=O)[C@@H]1CN(C(=O)[C@@H](N)Cc2ccc3ccccc3c2)C[C@H]1C(=O)NCCc1ccc2ccccc2c1	inactive	inactive
N[C@@H](Cc1ccc2ccccc2c1)C(=O)N1C[C@@H](C(=O)NCCc2c[nH]cn2)[C@H](C(=O)NCCc2c[nH]c3ccccc23)C1	Active	Active
C[C@H](N)C(=O)Nc1ccc(C(=O)N[C@@H](CCc2ccccc2)C(=O)O)cc1OCc1ccc(Cl)cc1	Active	Active
